# Screens deposited in PubChem BioAssay by Sanford-Burnham Center for Chemical Genomics.
# Compounds with a hit are over-represented: about 1.5% of the library has one in this group of screens.
# APJ antagonist – APJ receptor antagonism | CHO-K1 APJ beta-arrestin complementation, luminescence | AID 2521 | actives 0.32% (n = 330,000) | inhibition, % at 20 µM;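 active = inhibition above about 40% at 20 µM, limit read from the data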;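 note: cells challenged with 10 nM apelin-13 agonist together with compound; plate controls were apelin-13 plus DMSO wells for no effect and DMSO wells lacking apelin-13 for full effect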
# APJ ag – agonists of human APJ apelin receptor; P35414; CHO-K1 APJ PathHunter beta-arrestin, luminescence; 0% DMSO wells, 100% apelin; activation, % at 20 µM; actives 0.11% (n = 330,000); AID 2520;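 active = activation more than six SD over the plate average, tested at 20 µM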;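 note: 0% = DMSO alone and 100% = apelin-13 at 10 nM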
#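 Test system: CHO-K1 APJ beta-arrestin complementation cell line | Compound: Single test compound dose, 20 µM final, 1% DMSO | Incubation: Compound 90 min 25 °C, reagent 1 h | Measured by: beta-gal luminescence | Read-out basis: APJ–arrestin association signal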
# EBI2 antag – blocks human EBI2 receptor beta-arrestin signaling; actives 0.81% (n = 360,000); AID 651636; EBI2 beta-arrestin recruitment, luminescence, 7a,25-OHC stimulated; inhibition, % at 5 µM; P32249; in the data active = inhibition above about 38%;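 note: enzyme fragment complementation signal reports receptor beta-arrestin coupling in cells; 0% = agonist plus DMSO wells and 100% = wells without agonist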
# Target sequence (P32249 whole entry, looked up, the tested form may be a part): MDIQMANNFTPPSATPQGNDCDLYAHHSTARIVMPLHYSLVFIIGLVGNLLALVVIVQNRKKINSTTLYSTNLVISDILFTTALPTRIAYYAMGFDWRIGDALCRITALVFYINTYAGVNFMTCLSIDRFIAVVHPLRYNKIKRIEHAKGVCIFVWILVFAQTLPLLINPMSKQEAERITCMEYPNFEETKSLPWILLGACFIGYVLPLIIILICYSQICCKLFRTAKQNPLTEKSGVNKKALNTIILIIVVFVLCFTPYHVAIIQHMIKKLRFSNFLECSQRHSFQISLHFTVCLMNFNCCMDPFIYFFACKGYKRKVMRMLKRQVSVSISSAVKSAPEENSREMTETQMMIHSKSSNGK
# CXCR6 inh – CXCR6 (human) receptor inhibition; inhibition, % at 20 µM; O00574; CHO-K1 PathHunter CXCR6 beta-arrestin, luminescence; actives 0.36% (n = 360,000); in the data active = inhibition above about 34%, passing the limit was not always enough;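 note: antagonist mode with CXCL16 agonist at 10 nM final; 0% = 10 nM CXCL16 with DMSO and 100% = unstimulated wells without agonist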
# Target sequence (O00574 whole entry, looked up): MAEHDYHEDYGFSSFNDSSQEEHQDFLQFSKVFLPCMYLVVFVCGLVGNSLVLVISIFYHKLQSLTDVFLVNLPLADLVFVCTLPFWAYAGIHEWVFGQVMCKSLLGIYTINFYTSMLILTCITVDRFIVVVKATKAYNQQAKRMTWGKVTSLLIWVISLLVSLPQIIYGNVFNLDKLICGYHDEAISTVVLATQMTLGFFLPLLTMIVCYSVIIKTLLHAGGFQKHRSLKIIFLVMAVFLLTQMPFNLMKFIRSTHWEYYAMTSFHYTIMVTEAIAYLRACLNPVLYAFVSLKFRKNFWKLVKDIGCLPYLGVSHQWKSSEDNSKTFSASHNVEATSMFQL
# CCR6 antag – CCR6 (human) receptor antagonism | P51684 | CHO-K1 CCR6 PathHunter beta-arrestin, luminescence, CCL20-stimulated | inhibition, % at 20 µM | actives 0.49% (n = 340,000) | AID 493098;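 active = compounds whose inhibition of the agonist-driven luminescence signal at 20 µM reaches about 50%, limit read from the data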;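 note: cells stimulated with CCL20 at 14 nM final; plate controls were DMSO with CCL20 for no effect and DMSO without agonist for full effect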
# hiPSC survival – hiPSC single-cell survival enhancement; ATPlite luminescence; 100% = ROCK inhibitor wells, 0% = DMSO; actives 0.044% (n = 360,000); survival enhancement, % at 20 µM; in the data active = survival enhancement above about 18%;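 note: cells exposed to compounds for 16 hours before the ATP read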
# CXCR6 antag conf – confirmation of human CXCR6 receptor antagonists. shares compounds with CXCR6 inh. CHO-K1 CXCR6 PathHunter beta-arrestin, luminescence. inhibition, % at 20 µM. actives 65% (n = 700);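 active = mean inhibition over four retests above 40%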;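 note: receptor stimulated with 10 nM CXCL16 agonist; beta-galactosidase fragment complementation upon beta-arrestin recruitment to receptor; plate controls were CXCL16 plus DMSO for no effect and DMSO without CXCL16 for full effect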
# The depositor's hits bear a star; x = no result given.
SMILES,APJ antagonist,APJ ag,EBI2 antag,CXCR6 inh,CCR6 antag,hiPSC survival,CXCR6 antag conf
O=C(COc1ccc(Br)cc1Cl)NC(=S)N1CCc2ccccc21,11.8,-4.1,4.0,56.9*,44.2,-0.8,53.4*
CCCn1nnc(NC(=S)NC(=O)Cc2ccccc2)n1,24.6,-4.7,-1.9,25.7,42.6,-0.3,x
COc1ccc(CCN(C)C(=O)CCNS(=O)(=O)c2ccccc2C(F)(F)F)cc1OC,-0.9,-3.7,-5.0,-3.8,11.0,0.1,x
Cc1cccc(NC(=S)N/N=C/c2ccc([N+](=O)[O-])s2)c1,17.5,-5.2,31.5,56.2*,x,-2.6,53.1*
Cc1nnc(NC(=O)c2cc(-c3ccncc3)nc3c(C)cccc23)s1,-35.4,11.7,-5.0,45.4*,-1.7,0.3,20.7
CCC(=O)NC(=S)NNC(=O)c1ccc(OC)cc1,12.9,-1.4,-3.2,16.8,23.6,-0.8,x
CC(=O)Nc1ccc(C2=CC(=O)C[C@H](c3ccc(Cl)cc3)C2)cc1,-1.4,-3.3,38.6,2.4,7.9,1.6,x
Cc1ccc(P(=O)(c2ccc(C)cc2)[C@@H](NC(c2ccccc2)c2ccccc2)c2ccccc2)cc1,x,x,27.1,40.9*,x,-0.6,41.1*
O=C1CN(C(=O)CSc2nc3cc(Cl)ccc3c(=O)n2Cc2ccccc2)c2ccccc2N1,28.6,-7.2,26.1,43.4*,55.5*,-1.4,46.6*
Nc1nc(COc2ccccc2)cs1,14.4,-4.3,-10.6,59.3*,-13.1,-2.0,3.0
CN(C)CCCNS(=O)(=O)c1ccc(NC2CCCCCC2)c([N+](=O)[O-])c1,1.5,0.8,-2.3,5.6,19.6,0.0,x
CN(C)/C=C/c1oc2ccc(O)cc2c1[N+](=O)[O-],49.2*,-7.2,3.4,41.8*,61.2*,-0.7,66.1*
COc1ccccc1N(C(=O)CCl)c1cn(C(C)=O)c2ccccc12,19.0,-3.0,-8.2,1.7,8.2,0.4,x
c1ccc(-c2nc(NCc3ccco3)c3ccccc3n2)nc1,35.1,-9.9,15.7,42.8*,52.9*,-2.3,32.1
O=C1N=C(N2C=CC(=C3C=CNC=C3)C=C2)/C(=C/N=NC(=O)c2ccccc2O)S1,1.1,3.3,-6.3,14.3,22.1,0.3,x
CCN1/C(=C2/OC(=S)N(C)C2=O)Sc2ccccc21,x,x,-8.1,-10.5,5.9,-0.6,x
N#C/C(=C/c1ccc(-c2ccc([N+](=O)[O-])cc2)o1)C(=O)Nc1nc(-c2cccs2)cs1,x,x,9.1,48.5*,67.7*,1.6,44.2*
O=C(CCN1C(=O)S/C(=C\c2ccccc2)C1=O)N1CCCCC1,-3.0,-3.1,2.8,-2.9,1.1,1.4,x
COc1ccc(CNC(=O)CSc2nccn(-c3ccc(F)c(F)c3)c2=O)cc1,13.6,-4.8,2.9,7.4,6.2,-0.6,x
CC(=O)c1cccc(NC(=O)C(C)OC(=O)/C=C/c2cccs2)c1 (stereo not drawn),24.7,4.9,-0.7,-10.7,8.5,-0.4,x
CC1(C(=O)O)CCC(C(=O)Nc2ccc(OC(F)(F)Cl)cc2)C1(C)C (stereo not drawn),6.2,0.3,-2.2,-6.2,7.4,-0.4,x
CNC(=O)OCc1ncn(-c2ccccc2)c1COC(=O)NC,x,x,1.9,-0.3,x,-0.2,x
Cc1cc2ccccn2c1C(=O)c1ccc(N/N=C/c2ccc(C(=O)O)cc2)c([N+](=O)[O-])c1,x,x,-2.3,32.7,42.2,-0.3,x
COc1cccc(/C=N/NC(=O)CNC(=O)COc2ccccc2)c1O,-4.5,1.7,5.0,-8.8,-5.1,-0.4,x
O=C(Nc1ccc(Oc2ccccc2)cc1)c1csc([C@@H]2O[C@H](CO)[C@H](O)[C@H](O)[C@H]2O)n1,x,x,10.1,47.8*,x,-0.8,51.6*
SMILES,APJ antagonist,APJ ag,EBI2 antag,CXCR6 inh,CCR6 antag,hiPSC survival,CXCR6 antag conf
C=CCN(C(=O)CSC1=NC(=O)CN1C(C)=O)c1nc(C)c(-c2ccccc2)s1,20.0,-3.3,22.9,40.4*,41.2,-1.3,13.4
CCCC(=O)OCCNc1cc(SCCC(=O)OC)c2nonc2c1[N+](=O)[O-],20.0,-4.4,-9.3,49.8*,62.2*,-1.5,63.1*
CCOC(=O)NC1=NCC(C)(C)S1,x,x,-13.8,-2.4,2.4,1.9,x
Cc1ccc(NC(=O)c2cc(N3C(=O)C=CC3=O)ccc2N2CCOCC2)cc1,x,x,0.1,89.1*,x,-0.1,27.8
C=CC[C@H](CC(=O)N(CCO)Cc1ccccc1)C(=O)N[C@H](COC(=O)[C@H](CC=C)CC(=O)OC(C)(C)C)Cc1ccccc1,7.9,-3.0,8.3,42.5*,29.3,-0.2,24.8
CC(C)N1C(=O)S/C(=C\c2ccc(-c3ccc(Cl)c(C(=O)O)c3)o2)C1=O,15.5,-3.1,-10.1,-4.0,-3.5,-0.7,x
CCC(c1nc2ccccc2[nH]1)N(C(=O)C1=NNC(=O)CC1)c1ccccc1 (stereo not drawn),x,x,-5.8,1.6,x,0.0,x
CCCCOc1ccc(C(=O)NNC(=S)NC(=O)CC)cc1,x,x,5.9,56.8*,67.8*,-2.0,66.9*
CC(C)[C@H](NC(=O)OC(C)(C)C)c1nnc(S(=O)(=O)Cc2c(F)cccc2Cl)o1,27.4,5.1,8.2,62.8*,63.1*,-0.5,61.5*
CCCc1cc(=O)[nH]c(SCC(=O)Nc2cc(S(=O)(=O)N3CCCCC3)ccc2Cl)n1,x,x,-4.2,6.4,1.7,2.0,x
CCCCc1c(Cc2ccccc2)ncn1CCc1ccccc1OC,x,x,0.4,38.4*,x,0.3,2.6
CCCN1CCCc2ccccc21,8.8,-6.8,-2.2,3.2,10.0,5.7,x
CC(=O)Nc1ccc(S(=O)(=O)N(C)CC(=O)N/N=C/c2ccc(C(=O)O)cc2)cc1,-10.5,-0.6,-13.0,87.5*,-6.0,1.4,-2.6
CC1C(=O)N(Cc2cn(Cc3ccco3)nn2)CCS(=O)(=O)N1Cc1ccc(-c2ccc(Cl)c(Cl)c2)cc1 (stereo not drawn),x,x,10.8,67.1*,x,0.1,-15.9
CCc1cc(-c2cnnn2Cc2ccccc2)ccc1-c1cn(CC(C)C)nn1,x,x,4.5,59.6*,x,6.1,7.8
CCCOc1ccc(C(=O)NNC(=S)NC(=O)c2ccccc2)cc1,36.5,-3.4,0.2,47.3*,65.0*,-0.4,33.0
CCCOc1ccc(C(=O)NNC(=S)NC(=O)c2cccs2)cc1,9.7,-9.9,11.5,52.7*,63.5*,-0.3,27.6
